Read-outs that look alike come from different tables or passages of the source.
How the values were obtained:
[1] = Survival and body weight of mice, daily i.p. injection for seven days; assay type: in vivo; details: 0.127 µmoles i.p. daily, 7 days of treatment, n = 3
In short: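 Mice received test compound intraperitoneally once daily for seven days at 0.032–0.064, 0.127 or 0.127–0.254 µmoles depending on agent, n = 3 per group. Survival and body-weight change were recorded.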

[2] = system: cultured cells; details: cited from earlier work
[3] = system: FOM103 normal human melanocytes; assay: MTS cell viability assay, FOM103; assay type: cell-based; details: Melanocyte, read-out: IC50, cell viability (MTS)
[4] = doses of 200 mg per day, cited from earlier work
[5] = system: 1205 Lu melanoma cells (metastatic); assay: MTS cell viability assay, 1205 Lu; assay type: cell-based; details: Homo sapiens, 24 h, read-out: IC50, cell viability (MTS)
[6] = system: FF2441 human fibroblast cells; assay: MTS cell viability assay, FF2441; assay type: cell-based; details: read-out: IC50, cell viability (MTS)
[7] = system: UACC903 melanoma cells (metastatic); assay: MTS cell viability assay, UACC 903; assay type: cell-based; details: Homo sapiens, read-out: IC50, cell viability (MTS)
[8] = system: melanoma cells; assay: MTS cell viability assay, melanoma cells; assay type: cell-based; details: Homo sapiens, read-out: average IC50 for killing melanoma cells
[9] = system: sporadic melanomas with mutant V600EB-Raf; details: melanoma patients; cited from earlier work
[10] = system: COX-2 expression in 1205 Lu and UACC 903 cells; assay: Western blot of COX-2 / COX-1 expression after MAP kinase pathway inhibitors; assay type: cell-based, human
In short: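 Melanoma cells (1.5×10^6/100 mm dish) were treated 48 h after plating for 6–72 h with a B-Raf inhibitor (0.2–20 µmol/L) or a MEK inhibitor (2.5–50 µmol/L). Separately, cells were nucleofected with 100 pmoles siRNA against V600E B-Raf, MEK1, MEK2, ERK1 or ERK2, with lysates taken at day 4 or 6. Blots were probed for COX-1 and COX-2 and detected by enhanced chemiluminescence.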

Cc1ccc(-c2cc(C(F)(F)F)nn2-c2ccc(S(N)(=O)=O)cc2)cc1 [Celecoxib, 4-[5-(4-methylphenyl)-3-(trifluoromethyl)-1H-pyrazol-1-yl]benze nesulfonamide]
animal mortality [1]: death of all animals
concentrations required to induce apoptosis of cultured cells [2]: 25 to 100 µmol/L
concentrations required to trigger apoptosis in cultured cells [2]: 25 to 100 µmol/L
IC50 ([3]; 48 h): > 100 µM
IC50 ([3]; 72 h): 68 ± 1.2 µM
IC50 [3]: > 100 µM
side effects associated with clinical use ([4]; ref 15, 16): cardiovascular side effects
side effects associated with clinical use ([4]; ref 33): cardiovascular side-effects
IC50 [5]: > 100 µM
IC50 ([6]; FF2441, 24 h): > 100 µM
IC50 ([6]; FF2441, 48 h): > 100 µM
IC50 ([7]; UACC-903, 24 h): > 100 µM
IC50 ([7]; UACC-903, 48 h): > 100 µM
IC50 [8]: 55.6 µM

CCCS(=O)(=O)Nc1ccc(F)c(C(=O)c2c[nH]c3ncc(-c4ccc(Cl)cc4)cc23)c1F [PLX-4032]
response rates [9]: up to 80%
COX-2 protein expression ([10]; 1205 Lu cells): decreased COX-2 protein expression beginning after 12 h of treatment
COX-2 protein expression ([10]; UACC 903 cells): significant decrease was seen from 24 h of treatment
COX-1 expression ([10]; either cell line (1205 Lu, UACC 903)): no changes were observed in COX-1 expression

N#CC(=C(/N)Sc1ccccc1N)/C(C#N)=C(/N)Sc1ccccc1N [U0126]
levels of COX-2 protein and COX-1 ([10]; 1205 Lu and UACC 903 cell lines): reduced levels of COX-2 protein without affecting COX-1
